Reference: ChEMBL document CHEMBL4808231, “Development of curcumin-based amyloid β aggregation inhibitors for Alzheimer's disease using the SAR matrix approach” (Bioorg Med Chem, 2021)
Activity calls are given as the source filed them. No cut-off for these calls is given here.

Assays:
[1] = Inhibition of human amyloid beta 42 aggregation assessed as decreasing in fluorescence intensity for 3 hrs by ThT fluorescence assay
In short: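 Aβ42 monomer (20 µM final) plus ThT (20 µM final, diluted in PBS pH 7.4) and serial 10-fold compound dilutions (1 to 0.00001 µM), 37 °C for 3 h with 15 s shaking every 5 min. Fluorescence read at ex 430/em 480 nm and corrected against a PBS+ThT blank. IC50 taken from intensity at half Vmax versus concentration; mean ± s.d. of triplicates.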

[2] = target: Amyloid-beta precursor protein (Homo sapiens) (UniProt P05067); assay: Inhibition of amyloid beta (unknown origin) aggregation assessed as increase in generation of amyloid beta oligomers at 10 uM incubated for 30 mins by negative staining TEM imaging analysis
Amyloid-beta precursor protein (Homo sapiens), sequence (P05067 whole entry): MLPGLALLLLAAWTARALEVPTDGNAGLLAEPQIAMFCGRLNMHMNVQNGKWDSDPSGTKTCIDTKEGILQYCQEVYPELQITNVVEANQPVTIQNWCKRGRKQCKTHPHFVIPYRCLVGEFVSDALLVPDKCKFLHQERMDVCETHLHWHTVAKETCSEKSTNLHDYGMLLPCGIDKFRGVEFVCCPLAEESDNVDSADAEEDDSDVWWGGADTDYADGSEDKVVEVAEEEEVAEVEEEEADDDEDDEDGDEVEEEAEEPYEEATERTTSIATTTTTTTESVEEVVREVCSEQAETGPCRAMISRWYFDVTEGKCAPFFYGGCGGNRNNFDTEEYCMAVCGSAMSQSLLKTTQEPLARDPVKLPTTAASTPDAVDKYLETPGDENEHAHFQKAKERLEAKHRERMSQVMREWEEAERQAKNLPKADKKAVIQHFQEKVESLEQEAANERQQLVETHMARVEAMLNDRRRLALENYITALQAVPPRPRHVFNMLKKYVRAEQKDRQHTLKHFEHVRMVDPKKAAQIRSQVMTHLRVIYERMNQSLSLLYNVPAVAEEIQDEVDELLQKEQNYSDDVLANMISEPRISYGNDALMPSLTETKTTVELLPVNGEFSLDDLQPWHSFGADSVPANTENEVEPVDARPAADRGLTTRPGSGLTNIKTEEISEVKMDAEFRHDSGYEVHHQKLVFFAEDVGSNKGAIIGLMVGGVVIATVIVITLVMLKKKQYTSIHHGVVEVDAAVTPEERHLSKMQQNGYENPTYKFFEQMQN
In short: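 Aβ monomer stock (500 µM in 2 mM NaOH, centrifuged supernatant) diluted to 5 µM, incubated alone or with compound in PBS pH 7.4 at 37 °C for 30 min. Sample applied to plasma-hydrophilised carbon grid for 1 min at RT, washed with water, stained 1 min with 1% Nano-W, imaged by TEM at 200 kV.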

[3] = tested on: N2a; assay: Neuroprotective effect against amyloid beta-induced cytotoxicity in mouse N2a cells assessed as cell viability measured after 3 hrs by MTT assay (reference value: 55%); assay type: functional
[4] = Neurotoxicity in human U87 MG cells assessed as cell viability for 24 hrs by MTT assay; assay type: cell-based, U-87MG ATCC; settings: U-87 MG
In short: (§1)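 N2A or U87 MG cells (8x10^3/well, DMEM + 10% FBS, grown overnight at 37 °C, 5% CO2) treated 24 h with compound at 1, 5, 10, 25, 50, 100 and 200 µM. MTT 0.5 mg/mL for 3 h, DMSO added, absorbance read at 550 nm. IC50 from semi-log dose-response plots; mean ± s.d. of three independent experiments in triplicate.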

[5] = Neurotoxicity in mouse N2a cells assessed as cell viability for 24 hrs by MTT assay; assay type: cell-based; in short: as §1

IC50 [1]	inhibition [2]	SMILES	Activity [3]	IC50 [4]	IC50 [5]
7 nM	Active	COC(=O)COc1ccc(/C=C/C(=O)CC(=O)/C=C/c2ccc(O)c(OC)c2)cc1C(F)(F)F	70%	90000 nM	38700 nM
55 nM	–	COc1cc(/C=C/C(=O)CC(=O)/C=C/c2ccc(OCC(=O)OC(C)(C)C)c(C(F)(F)F)c2)ccc1O	>90%	> 100000 nM	> 100000 nM
55 nM	–	COC(=O)COc1ccc(/C=C/C(=O)CC(=O)/C=C/c2ccc(OCC(=O)OC)c(C(F)(F)F)c2)cc1OC	–	–	–
693 nM	–	COc1cc(/C=C/C(=O)CC(=O)/C=C/c2ccc(O)c(OC)c2)ccc1O [CURCUMIN]	–	18400 nM	22600 nM
29 nM	–	COC(=O)COc1ccc(/C=C/C(=O)CC(=O)/C=C/c2ccc(O)c(OC)c2)cc1OC	–	–	–
46 nM	–	COC(=O)COc1ccc(/C=C/C(=O)CC(=O)/C=C/c2cccc(C(F)(F)F)c2)cc1OC	–	–	–
22 nM	–	COC(=O)COc1ccc(/C=C/C(=O)CC(=O)/C=C/c2ccc(O)c(C(F)(F)F)c2)cc1OC	–	–	–

The next lines start with the molecule.

SMILES	IC50 [1]	inhibition [2]	Activity [3]	IC50 [4]	IC50 [5]
COc1cc(/C=C/C(=O)CC(=O)/C=C/c2ccc(OCC(=O)O)c(C(F)(F)F)c2)ccc1O	698 nM	–	–	–	–
O=C(/C=C/c1cccc(C(F)(F)F)c1)CC(=O)/C=C/c1ccc(O)c(C(F)(F)F)c1	18 nM	–	–	–	–
Nc1c2c(nc3ccccc13)CCCC2 [TACRINE]	22 nM	–	–	–	–
COc1cc(/C=C/C(=O)CC(=O)/C=C/c2cccc(C(F)(F)F)c2)ccc1O	13 nM	–	–	88700 nM	65700 nM
COc1cc(/C=C/C(=O)CC(=O)/C=C/c2ccc(O)c(C(F)(F)F)c2)ccc1O	52 nM	–	–	–	–
COC(=O)COc1ccc(/C=C/C(=O)CC(=O)/C=C/c2ccc(O)c(C(F)(F)F)c2)cc1C(F)(F)F	109 nM	–	–	–	–
